Reference: ChEMBL document CHEMBL1131199, “Structure-activity of novel rhodacyanine dyes as antitumor agents” (J Med Chem, 1998)

What was measured:
[1] = system: KB; assay: In vitro inhibition of growth of KB cells (cytotoxic assay).; type: functional, cell-based, Homo sapiens
[2] = Lethal dose when administered intraperitoneally; type: toxicity; conditions: mouse, ip
[3] = system: CX-1; assay: In vitro inhibition of growth of human carcinoma CX-1 cell line (clonogenic assay).; type: functional, cell-based
[4] = system: Mus musculus; assay: Tumor inhibition (TI) ratio at a dose of 1 mg/kg for 4 day; type: functional
[5] = system: Mus musculus; assay: In vivo ratio of median survival time of drug-treated to control, untreated tumor-bearing mice at a dose of 4 mg/kg for 7 days; type: functional
[6] = Lethal dose when administered intravenously; type: toxicity; conditions: mouse, iv
[7] = system: CV-1; assay: Compound was tested in vitro for inhibition of growth of cytotoxic CV-1 cell line; type: functional, cell-based, Homo sapiens; conditions: Chlorocebus aethiops
[8] = system: Mus musculus; assay: In vivo ratio of median survival time of drug-treated to control, untreated tumor-bearing mice at a dose of 5 mg/kg for 3 days; type: functional
[9] = system: Mus musculus; assay: In vivo ratio of median survival time of drug-treated to control, untreated tumor-bearing mice at a dose of 10 mg/kg for 1 day; type: functional
[10] = The solubility in 0.9% saline was determined; type: ADME
[11] = The solubility in water was determined; type: ADME
[12] = system: Mus musculus; assay: In vivo ratio of median survival time of drug-treated to control, untreated tumor-bearing mice at a dose of 10 mg/kg for 5 days; type: functional
[13] = system: Mus musculus; assay: In vivo ratio of median survival time of drug-treated to control, untreated tumor-bearing mice at a dose of 5 mg/kg for 5 days; type: functional
[14] = system: Mus musculus; assay: Tumor inhibition (TI) ratio at a dose of 3 mg/kg for 4 day; type: functional
Procedure, shortened: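 BDF1 mice (male, inbred, 5-week-old, ~1 week acclimation) implanted sc with 5 × 10^5 CA755 cells; compound given iv in 0.9% saline (0.2 mL/20 g body weight), 3 mg/kg/day × 4. Tumors weighed at day 11; inhibition (%) = (A − B)/A × 100, A and B being mean control and treated tumor weights. Five mice per group; Bartlett's, Dunnett's, Scheffé's tests.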

[15] = system: CV-1; assay: The IC50 value for 50%inhibition of cells on clonogenic CV-1 […] cytotoxic cell lines.; type: functional, cell-based; conditions: Chlorocebus aethiops
Procedure, shortened: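 CV-1 cytotoxicity assay: cells seeded at 4×10^4 per 20 mm plate at 37 °C in 5% CO2. Next day, cells were exposed to varying compound concentrations for 1 week, stained with crystal violet, and viable cells counted.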

[16] = system: Mus musculus; assay: In vivo ratio of median survival time of drug-treated to control, untreated tumor-bearing mice at a dose of 7 mg/kg for 5 days; type: functional
Procedure, shortened: (§1)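 Male Swiss nu/nu mice, about 5 weeks old, acclimated 1 week. LOX melanoma was first grown sc in nude mice, then made into a single-cell suspension with RBCs lysed by ammonium chloride. Each mouse got 2×10^6 LOX cells ip in PBS. From the next day, compound was given ip in 45% hydroxypropyl β-cyclodextrin in water. T/C is median survival of treated over untreated controls, as a percentage. Five mice per group.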

[17] = system: Mus musculus; assay: In vivo ratio of median survival time of drug-treated to control, untreated tumor-bearing mice at a dose of 4 mg/kg for 5 days; type: functional; procedure, shortened: as §1
[18] = system: Mus musculus; assay: In vivo ratio of median survival time of drug-treated to control, untreated tumor-bearing mice at a dose of 2 mg/kg for 5 days; type: functional
[19] = system: Mus musculus; assay: In vivo ratio of median survival time of drug-treated to control, untreated tumor-bearing mice at a dose of 5 mg/kg for 4 day; type: functional

| Compound | IC50 ([1]; Homo sapiens, KB) [nM] | LD50 [2] [mg/kg] | IC50 ([3]; Homo sapiens, CX-1) [nM] | LD50 [6] [mg/kg] | further results |
| --- | --- | --- | --- | --- | --- |
| CC(=O)[O-].CCn1c(=O)/c(=C2\Sc3ccccc3N2C)s/c1=C\c1sc2ccccc2[n+]1CC | 60 | 30 | 60 | 5 | TI [4]: 59.4%; T/C [5]: 163%; IC50 [7]: 1400 nM |
| CCN1CCS/C1=C\C=c1/s/c(=C\c2sc3c4ccccc4ccc3[n+]2C)n(CC)c1=O | 490 | – | 30 | – | – |
| CCn1c(=O)/c(=C/C=C2/N(C)c3ccccc3C2(C)C)s/c1=C\c1oc2c3ccccc3ccc2[n+]1CC.Cc1ccc(S(=O)(=O)[O-])cc1 | 270 | – | 10 | – | T/C [8]: 94% |
| CC(=O)[O-].CCN1C(C)=CS/C1=C\C=c1/s/c(=C\c2sc3ccccc3[n+]2CC)n(CC)c1=O | 250 | – | 60 | – | T/C [9]: 138% |
| CCn1c(=O)/c(=C2\Sc3ccccc3N2C)s/c1=C\c1cccc[n+]1CC.[I-] | – | – | – | – | solubility [10]: < 100 µg/mL; IC50 ([1]; kb): 46800 nM; solubility [11]: 200 µg/mL; IC50 ([3]; cx-1): 800 nM |
| CCN1/C(=C/C=c2\s/c(=C\c3sc4ccc5ccccc5c4[n+]3CC)n(CC)c2=O)Sc2ccc3ccccc3c21.Cc1ccc(S(=O)(=O)[O-])cc1 | 210 | – | 40 | – | T/C [12]: 126% |
| CCN1CCS/C1=C\C=c1/s/c(=C\c2sc3c4ccccc4ccc3[n+]2CCO)n(CC)c1=O | – | – | 390 | – | – |
| CC(=O)[O-].CCn1c(=O)/c(=C2\Sc3ccccc3N2C)s/c1=C\c1cccc[n+]1CC | – | 50 | – | 20 | solubility [10]: > 5000 µg/mL; IC50 ([1]; kb): 860 nM; T/C [13]: >310%; solubility [11]: > 5000 µg/mL; IC50 ([3]; cx-1): 1100 nM; TI [14]: 76.5%; IC50 [15]: 63200 nM |
| CCn1c(=O)/c(=C2\Sc3ccc4ccccc4c3N2C)s/c1=C\c1sc2c3ccccc3ccc2[n+]1CC.[Cl-] | 340 | – | 50 | – | T/C [16]: 112% |
| CCCC[n+]1c(/C=c2\s/c(=C\C=C3/SCCN3CC)c(=O)n2CC)sc2c3ccccc3ccc21 | 460 | – | 30 | – | – |
| CC(=O)[O-].CCn1c(=O)/c(=C2\Sc3ccccc3N2C)s/c1=C\c1oc2ccccc2[n+]1CC | 1130 | 10 | 180 | > 10 | T/C [13]: 140%; IC50 [7]: 14700 nM |
| CC(=O)[O-].CCn1c(=O)/c(=C2\Sc3ccccc3N2C)s/c1=C\c1scc(C)[n+]1CC | 950 | 30 | 110 | 20 | T/C [17]: >173%; IC50 [7]: 23600 nM |
| CC(=O)[O-].CCn1c(=O)/c(=C2\Sc3ccccc3N2C)s/c1=C\C1=[N+](CC)CCS1 | 6220 | 40 | 1040 | 15 | T/C [18]: 133%; IC50 [7]: 13200 nM |
| CCn1c(=O)/c(=C2\Sc3ccccc3N2C)s/c1=C\c1cccc[n+]1CC.[Cl-] | – | 50 | – | 20 | solubility [10]: > 5000 µg/mL; IC50 ([1]; kb): 810 nM; solubility [11]: > 5000 µg/mL; T/C [19]: >344%; TI [14]: 75.5% |
| CCn1c(=O)/c(=C2\Oc3ccccc3N2C)s/c1=C\c1cccc[n+]1CC | 3730 | – | > 2400 | – | – |
| CC(=O)[O-].CCn1c(=O)/c(=C2\Sc3ccc4ccccc4c3N2C)s/c1=C\c1oc2c3ccccc3ccc2[n+]1CC | 80 | – | 680 | – | T/C [18]: 120% |
| CC(=O)[O-].CCn1c(=O)/c(=C2\SCCN2C)s/c1=C\c1sc2ccc3ccccc3c2[n+]1CC | 250 | – | 160 | – | T/C [17]: 106% |
| CC(=O)[O-].CCn1c(=O)/c(=C2\Sc3ccccc3N2C)s/c1=C\c1ccc2ccccc2[n+]1CC | 280 | 30 | 280 | 10 | T/C [18]: 124%; IC50 [7]: 8700 nM |
| CCN1CCS/C1=C\C=c1/s/c(=C\c2sc3c4ccccc4ccc3[n+]2CCC(=O)O)n(CC)c1=O | > 15000 | – | > 1500 | – | – |
| CCN1C=CC=C/C1=C\C=c1/s/c(=C\c2sc3ccc4ccccc4c3[n+]2CC)n(CC)c1=O.[Cl-] | 770 | – | 80 | – | T/C [17]: 122% |
| CC(=O)[O-].CCn1c(=O)/c(=C2\Sc3ccccc3N2C)s/c1=C\C1CCC[n+]2c1sc1ccccc12 (stereo unspecified) | 230 | 30 | 230 | 3 | T/C [17]: >208%; IC50 [7]: 2900 nM |
| CCN1CCS/C1=C\C=c1/s/c(=C\c2sc3c4ccccc4ccc3[n+]2CC)n(CC)c1=O | 320 | – | 20 | – | – |
| CCn1c(=O)/c(=C/C=C2\Sc3ccc4ccccc4c3N2C)s/c1=C\c1scc(C)[n+]1CC | 2000 | – | > 1800 | – | – |
| CCn1c(=O)/c(=C2\C=CC=CN2C)s/c1=C\c1sc2ccccc2[n+]1CC | 2170 | – | 1760 | – | – |
| CC(=O)[O-].CCN1/C(=C/C=c2\s/c(=C\C3=[N+](CC)CCS3)n(CC)c2=O)C=Cc2ccccc21 | 910 | – | 160 | – | T/C [12]: 143% |
